The target in one test is T1, Adenosine kinase (Toxoplasma gondii, UniProt Q9TVW2).
T1 sequence (Q9TVW2 whole entry): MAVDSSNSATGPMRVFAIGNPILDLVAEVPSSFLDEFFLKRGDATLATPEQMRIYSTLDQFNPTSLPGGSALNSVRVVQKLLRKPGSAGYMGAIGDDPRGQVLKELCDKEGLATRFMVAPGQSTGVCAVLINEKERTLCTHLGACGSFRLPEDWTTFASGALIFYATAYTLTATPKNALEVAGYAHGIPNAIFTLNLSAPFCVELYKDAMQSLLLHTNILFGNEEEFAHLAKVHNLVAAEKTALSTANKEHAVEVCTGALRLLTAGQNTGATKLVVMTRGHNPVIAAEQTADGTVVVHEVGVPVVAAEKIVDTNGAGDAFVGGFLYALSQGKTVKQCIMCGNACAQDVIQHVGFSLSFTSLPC
Nature of the test: Binding affinity to Toxoplasma gondii adenosine kinase after 20 mins by radioactivity method. The gist of the method: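 Purified cloned T. gondii adenosine kinase in 50 mM Tris–Cl pH 7.4 with 2.5 mM ATP, 5 mM MgCl₂, 5 mM creatine phosphate, creatine kinase and [8-¹⁴C]adenosine (55 Ci/mol), with or without varied compound, at 37 °C under linear conditions. Stopped by boiling; adenosine and AMP separated by TLC (CHCl₃/MeOH/AcOH 102:12:6) and radioactivity quantified. Apparent Ki taken as apparent Km. ≥2 experiments in triplicate.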

The test system of test [1] is Toxoplasma gondii. Briefly: Antimicrobial activity against adenosine kinase deficient Toxoplasma gondii TgAK-3 infected in human CRL1634 cells assessed as intracellular parasite survival at 5 uM after 18 hrs by [5,6-[…]]uracil-based scintillation counting. Type of test: functional. The method in brief:
(§1)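 Confluent human foreskin fibroblasts (≤20 passages, RPMI-1640) plated ~5×10⁵/well for 24 h at 37 °C, 5% CO₂. Infected with isolated tachyzoites in 3% FBS medium, 1 parasite/cell, for 1 h, then washed with 10% FBS medium. Compounds in 50% ethanol added to 0–50 µM (final ethanol 2.5%). After 18 h, drug-free medium with [5,6-³H]uracil (5 µCi/mL) for 6 h. TCA precipitates collected on glass-fiber filters and counted by scintillation. Growth taken as % uptake of treated vs untreated; ≥2 experiments in triplicate.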

Test [2] concerns Toxoplasma gondii. Nature of the test: Antimicrobial activity against adenosine kinase deficient Toxoplasma gondii TgAK-3 infected in human CRL1634 cells assessed as intracellular parasite survival at 10 uM after 18 hrs by [5,6-[…]]uracil-based scintillation counting. Type of test: functional. The method in brief: as §1
Test [3] relates to Toxoplasma gondii. Nature of the test: Antimicrobial activity against adenosine kinase deficient Toxoplasma gondii TgAK-3 infected in human CRL1634 cells assessed as intracellular parasite survival at 50 uM after 18 hrs by [5,6-[…]]uracil-based scintillation counting. In kind it is functional. The method in brief: as §1
Test [4] relates to Toxoplasma gondii. Briefly: Antimicrobial activity against wild-type Toxoplasma gondii RH infected in human CRL1634 cells assessed as intracellular parasite survival at 10 uM after 18 hrs by [5,6-[…]]uracil-based scintillation counting. Type of test: functional. The method in brief: as §1
Test [5] relates to Toxoplasma gondii. Nature of the test: Antimicrobial activity against wild-type Toxoplasma gondii RH infected in human CRL1634 cells assessed as intracellular parasite survival at 25 uM after 18 hrs by [5,6-[…]]uracil-based scintillation counting. In kind it is functional. The gist of the method:
as §1

The subject of test [6] is Toxoplasma gondii. Briefly: Antimicrobial activity against wild-type Toxoplasma gondii RH infected in human CRL1634 cells assessed as intracellular parasite survival at 50 uM after 18 hrs by [5,6-[…]]uracil-based scintillation counting. Type of test: functional. The method in brief:
as §1

The test system of test [7] is Toxoplasma gondii. Nature of the test: Antimicrobial activity against wild-type Toxoplasma gondii RH infected in human CRL1634 cells assessed as intracellular parasite survival at 5 uM after 18 hrs by [5,6-[…]]uracil-based scintillation counting. Type of test: functional. The method in brief:
as §1

Test [8] has as its system Toxoplasma gondii. Briefly: Antimicrobial activity against adenosine kinase deficient Toxoplasma gondii TgAK-3 infected in human CRL1634 cells assessed as intracellular parasite survival at 25 uM after 18 hrs by [5,6-[…]]uracil-based scintillation counting. Type of test: functional. The gist of the method:
as §1

Test [9] is filed under the species Homo sapiens. Nature of the test: Cytotoxicity against uninfected human CRL1634 cells assessed as cell viability at 10 uM after 48 hrs by MTT assay. (Tetrazolium assays rely on reduction of a dye to a coloured formazan, in cell work by metabolically active cells.)
Test [10] is filed under the species Homo sapiens. Nature of the test: Cytotoxicity against uninfected human CRL1634 cells assessed as cell viability at 5 uM after 48 hrs by MTT assay.
Test [11] concerns Toxoplasma gondii. Nature of the test: Antimicrobial activity against Toxoplasma gondii infected in human CRL1634 cells assessed as intracellular parasite survival at 25 uM after 18 hrs by [5,6-[…]]uracil-based scintillation counting. In kind it is functional. The method in brief: as §1
The test system of test [12] is Toxoplasma gondii (RH strain). Nature of the test: Activity against Toxoplasma gondii RH in human CRL1634 cells after 18 hrs by [5,6-3H]uracil incorporation assay.
The target in test [13] is T2, Adenosine kinase (Toxoplasma gondii) (UniProt Q9TVW2).
T2 sequence (whole entry): T1 sequence (Q9TVW2 whole entry)
Nature of the test: Ratio of Km for carbocyclic 6-benzylthioinosine to Km for drug for binding affinity to Toxoplasma gondii adenosine kinase after 20 mins by radioactivity method.

The results in this text go back to ChEMBL document CHEMBL1157834, “Structure-activity relationships of carbocyclic 6-benzylthioinosine analogues as subversive substrates of Toxoplasma gondii adenosine kinase” (Bioorg Med Chem, 2010).

Usually Ki stands for a measure of affinity in units of concentration, obtained from inhibition or displacement. In general, IC50 refers to the concentration that inhibits the measured activity by half. A high value points to a need for much substance.

As to `OC[C@H]1C[C@@H](n2cnc3c(SCc4ccccc4)ncnc32)[C@H](O)[C@@H]1O`, the Ki on Adenosine kinase is 105 µM.

In the case of `COc1ccc(CSc2ncnc3c2ncn3[C@@H]2C[C@H](CO)[C@@H](O)[C@H]2O)cc1`, on Adenosine kinase, the Ki was found to be 62 µM.

Consider `CS(=O)(=O)c1ccc(CSc2ncnc3c2ncn3[C@@H]2C[C@H](CO)[C@@H](O)[C@H]2O)cc1`, for which, on Adenosine kinase, the Ki worked out at 73.7 µM.

For the molecule `Cc1cccc(CSc2ncnc3c2ncn3[C@@H]2C[C@H](CO)[C@@H](O)[C@H]2O)c1`, the inhibitory constant (Ki) on Adenosine kinase is 26.8 µM.

Regarding `OC[C@H]1O[C@@H](n2cnc3c(SCc4ccccc4)ncnc32)[C@H](O)[C@@H]1O` [6-BENZYLTHIOINOSINE], the inhibition constant Ki at Adenosine kinase stood at 14.3 µM.

For `OC[C@H]1C[C@@H](n2cnc3c(SCc4ccc(F)cc4)ncnc32)[C@H](O)[C@@H]1O`, the Ki at Adenosine kinase was 31.9 µM.

Consider `O=[N+]([O-])c1ccc(CSc2ncnc3c2ncn3[C@@H]2C[C@H](CO)[C@@H](O)[C@H]2O)cc1`, for which the Ki on Adenosine kinase is 94.1 µM.

For the molecule `OC[C@H]1C[C@@H](n2cnc3c(SCc4ccccc4Cl)ncnc32)[C@H](O)[C@@H]1O`, the Ki at Adenosine kinase is 24.2 µM.

Turning to `OC[C@H]1C[C@@H](n2cnc3c(SCc4ccc(Cl)cc4)ncnc32)[C@H](O)[C@@H]1O`, the Activity with Toxoplasma gondii [1] came to 100%; with Toxoplasma gondii [2] it was 100%; in the test with Toxoplasma gondii [3] it was 100%; in the test on Toxoplasma gondii [4], 12%; in the test with Toxoplasma gondii [5], 0%; in the test with Toxoplasma gondii [6] it was 0%. The Activity with Toxoplasma gondii [7] is listed as 73%; in the test with Toxoplasma gondii [8], 100%; in the test filed under Homo sapiens [9], 100%; in the test listed under Homo sapiens [10], 100%; with Toxoplasma gondii [11], 100%. The Ki at Adenosine kinase was 15.6 µM. In addition, the IC50 in test [12] turned out to be 14.5 µM.

Take `OC[C@H]1C[C@@H](n2cnc3c(SCc4ccc(OC(F)(F)F)cc4)ncnc32)[C@H](O)[C@@H]1O`: at Adenosine kinase, the Ki is 65.5 µM.

With `OC[C@H]1C[C@@H](n2cnc3c(SCc4ccc(Cl)cc4Cl)ncnc32)[C@H](O)[C@@H]1O`, the Ki on Adenosine kinase is 60.7 µM.

On to `OC[C@H]1C[C@@H](n2cnc3c(SCc4ccccc4F)ncnc32)[C@H](O)[C@@H]1O`, for which, at Adenosine kinase, the Ki was 54.8 µM.

In the case of `CCc1nc(N)nc(N)c1-c1ccc(Cl)cc1` [PYRIMETHAMINE], the Activity in the test with Toxoplasma gondii [4] is 55%; in the test on Toxoplasma gondii [5], 25%; with Toxoplasma gondii [6] it was 23%; with Toxoplasma gondii [7], 99%; in the test filed under Homo sapiens [9], 100%; in the test listed under Homo sapiens [10], 101%. Also, the Activity with Toxoplasma gondii [11] worked out at 108%. The molecule further had an IC50 in [12] of 16.1 µM.

In the case of `Cc1cc(C)c(CSc2ncnc3c2ncn3[C@@H]2C[C@H](CO)[C@@H](O)[C@H]2O)c(C)c1`, at Adenosine kinase, the Ki amounted to 63.1 µM.

Consider `COC(=O)c1ccc(CSc2ncnc3c2ncn3[C@@H]2C[C@H](CO)[C@@H](O)[C@H]2O)cc1`, for which the inhibition constant Ki at Adenosine kinase was 40.9 µM.

`Nc1ccc(S(=O)(=O)Nc2ncccn2)cc1` [SULFADIAZINE]: the Activity in the test with Toxoplasma gondii [4] is 58%; in the test with Toxoplasma gondii [5] it was 53%; in the test with Toxoplasma gondii [6] it was 46%; in the test on Toxoplasma gondii [7], 93%; in the test listed under Homo sapiens [9], 100%; in the test listed under Homo sapiens [10], 98%. For the same molecule, the Activity in the test on Toxoplasma gondii [11] came to 100%. This molecule also gave an IC50 in test [12] of 27.3 µM.

For `N#Cc1ccc(CSc2ncnc3c2ncn3[C@@H]2C[C@H](CO)[C@@H](O)[C@H]2O)cc1`, at Adenosine kinase, the Ki stood at 129 µM.

For the molecule `OC[C@H]1C[C@@H](n2cnc3c(SCc4c(F)cccc4Cl)ncnc32)[C@H](O)[C@@H]1O`, at Adenosine kinase, the Ki stood at 31.3 µM.

In the case of `Cc1ccccc1CSc1ncnc2c1ncn2[C@@H]1C[C@H](CO)[C@@H](O)[C@H]1O`, the Ki on Adenosine kinase amounted to 24.9 µM.

Consider `OC[C@H]1C[C@@H](n2cnc3c(SCc4cccc(C(F)(F)F)c4)ncnc32)[C@H](O)[C@@H]1O`, for which, at Adenosine kinase, the inhibition constant (Ki) amounted to 22.2 µM.

In the case of `O=[N+]([O-])c1cccc(CSc2ncnc3c2ncn3[C@@H]2C[C@H](CO)[C@@H](O)[C@H]2O)c1`, the Ki on Adenosine kinase turned out to be 26.6 µM.

Regarding `OC[C@H]1C[C@@H](n2cnc3c(SCc4ccc(Cl)c(Cl)c4)ncnc32)[C@H](O)[C@@H]1O`, the inhibition constant Ki at Adenosine kinase is 16.8 µM.

On to `OC[C@H]1C[C@@H](n2cnc3c(SCc4ccc(Br)cc4)ncnc32)[C@H](O)[C@@H]1O`, for which the Ki at Adenosine kinase turned out to be 21.1 µM.

Turning to `Cc1ccc(CSc2ncnc3c2ncn3[C@@H]2C[C@H](CO)[C@@H](O)[C@H]2O)cc1`, the Activity came out at 99% in the test on Toxoplasma gondii [1]; 100% in the test with Toxoplasma gondii [2]; 100% in the test with Toxoplasma gondii [3]; 2.5% with Toxoplasma gondii [4]; 0% in the test on Toxoplasma gondii [5]; 0% with Toxoplasma gondii [6]. Moreover, the Activity in the test on Toxoplasma gondii [7] came out at 43%; in the test on Toxoplasma gondii [8], 100%; in the test filed under Homo sapiens [9], 100%; in the test filed under Homo sapiens [10], 100%; in the test with Toxoplasma gondii [11] it was 100%. Also, at Adenosine kinase, the inhibition constant Ki is 7.5 µM. In test [13], the Ratio is 14. In addition, inhibition in test [12] was half-maximal at 11.9 µM (IC50).
